Series [1] deals with Human immunodeficiency virus 1. Description: Antiviral activity against HIV1 3B infected in human MT4 cells assessed as inhibition of virus-induced cytopathic effect after 5 days by MTT assay. In kind it is functional, organism-based. The note with it: Human immunodeficiency virus 1, 3B, MT4, 120 h. An outline of the steps: (§1)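 MT-4 cells spun 5 min at 1000 rpm, resuspended at 6 × 10⁵ cells/mL, then infected with HIV-1 IIIB or HIV-2 ROD at 100–300 CCID50. Test compounds were added as serial fivefold dilutions. After 5 days, viability was read by MTT reduction at 540 and 690 nm, using the median OD of three wells. EC50 is the concentration giving 50% protection against virus-induced cytotoxicity.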
(Damage to the host cells serves as the signal in cytopathic effect assays.)

In series [2] the test system is Human immunodeficiency virus 2. Description: Antiviral activity against HIV2 ROD infected in human MT4 cells assessed as inhibition of virus-induced cytopathic effect after 5 days by MTT assay. In kind it is functional, organism-based. The note with it: Human immunodeficiency virus 2, ISOLATE ROD, MT4, 120 h. An outline of the steps: as §1
Series [3] can be described thus: Cytotoxicity against human MT4 cells after 5 days by MTT assay. It counts as cell-based. An outline of the steps: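 MT-4 cells at 6 × 10⁵ cells/mL were mock-infected with culture medium and exposed to serial fivefold dilutions of compound. After 5 days, viability was measured by MTT reduction at 540 and 690 nm, using the median OD of three wells. CC50 is the concentration reducing OD540 of the mock-infected control by 50%.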
(In general: Formazan colour is commonly taken as a measure of viable cells.)

The nature of series [4]: Selectivity index, ratio of CC50 for human MT4 cells to EC50 for wild type HIV1 3B. In kind it is toxicity, cell-based. The note with it: read-out: Ratio CC50/EC50. An outline of the steps:
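HIV-1 IIIB stock at 100–300 CCID50 was added to MT-4 cells at 6 × 10⁵ cells/mL, with serial fivefold compound dilutions and mock-infected wells run in parallel. Viability was read by MTT at 540 and 690 nm after 5 days, using the median OD of three wells. EC50 is 50% protection from HIV-induced cytotoxicity, and CC50 is a 50% reduction of mock-infected OD540. SI is CC50/EC50.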

Series [5] relates to Human immunodeficiency virus 1. Description: Antiviral activity against HIV1 RES056 harboring reverse transcriptase K103N/Y181C mutant infected in human MT4 cells assessed as inhibition of virus-induced cytopathic effect after 5 days by MTT assay. In kind it is functional, organism-based. The conditions noted are these: Human immunodeficiency virus 1, RES056, MT4, 120 h. A digest of the protocol: (§2)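 MT-4 cells at 6 × 10⁵ cells/mL were infected with the double mutant HIV-1 RES056 (K103N+Y181C), with serial fivefold compound dilutions. After 5 days, viability was read by MTT at 540 and 690 nm, using the median OD of three wells. EC50 is 50% protection against virus-induced cytotoxicity, and CC50 is a 50% drop in OD540 of mock-infected cells. Fold resistance is the RES056 EC50 divided by the IIIB EC50.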

A short description of series [6]: Selectivity index, ratio of CC50 for human MT4 cells to EC50 for HIV1 RES056 harboring reverse transcriptase K103N/Y181C RT mutant. The conditions noted are these: read-out: Ratio CC50/EC50. In kind it is toxicity, cell-based.
Series [7] has as its system Human immunodeficiency virus 1. Nature of the series: Fold resistance, ratio of EC50 for HIV1 RES056 harboring reverse transcriptase K103N/Y181C RT mutant to EC50 for wild type HIV1 3B. In kind it is functional. An outline of the steps:
as §2

These results are taken from ChEMBL document CHEMBL2034927, “Design, synthesis, anti-HIV evaluation and molecular modeling of piperidine-linked amino-triazine derivatives as potent non-nucleoside reverse transcriptase inhibitors” (Bioorg Med Chem, 2012).

pEC50: −log10 of the molar value.

As to `Cc1cc(C)c(Nc2nc(N)nc(NC3CCN(Cc4ccncc4)CC3)n2)c(C)c1`, the pEC50 is 8.31 in series [1], less than 4.70 in series [2] and 6.01 in series [5]. In series [3], this compound returned a CC50 at 120 h of 20100 nM. In addition, the selectivity ratio in series [4] worked out at 4110; in series [6] it was 21. The “Ratio EC50” value in series [7] amounted to 198.8.

Broadly, the pEC50 is −log10 of the EC50, conventionally taken in molar units. Broadly, the CC50 is the concentration giving 50% cytotoxicity. A high value points to better tolerance by the cells.
